SUMO1 PPI mod = modulators of SUMO1 protein-protein interactions, primary screen, biochemical, uHTS; Small ubiquitin-related modifier 1 (Homo sapiens), P63165; inhibition, % at 20 µM; SUMO1 binding to a labelled peptide, TR-FRET, 1 h; 360,000 compounds, 0.33% hits; in the data active means inhibition above about 37%
LMPTP inh = LMPTP phosphatase inhibitors, primary screen, biochemical, fluorescence intensity, uHTS. Low molecular weight phosphotyrosine protein phosphatase (Homo sapiens), P24666. recombinant LMPTP-A, OMFP fluorogenic substrate. inhibition, % at 20 µM. 360,000 compounds, 0.22% hits. AID 651560, 2012;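 active means compounds that cut the enzyme signal by at least half of the control window in the single-dose screen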;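 further: plate controls were DMSO wells with enzyme plus substrate for no effect and substrate without enzyme for full effect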
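Material: LMPTP-A; amount: 0.625 nM enzyme; doses: single 20 µM dose; times: reaction 50 min, room temperature, dark; technique: fluorescence intensity of OMFP turnover product; benchmarks: no-enzyme and uninhibited controls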
F508del corr = F508del CFTR correction, initial screen, CFBE line, single point; CFBE cells, YFP halide quenching; stimulated with forskolin plus potentiator P3; % fluorescence drop versus neutral controls; activity (quench increase), % at 7.58 µM; 350,000 compounds, 0.36% hits; AID 720511, 2013;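 active means mean added fluorescence quench of at least 8% versus neutral control, with both replicates also reaching 8%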;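 further: cells transiently co-express mutant CFTR-F508del with the halide-sensitive YFP; corrector assay measuring rescue of mutant channel to the surface after 24 h compound exposure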
STEP inh = STEP phosphatase inhibitors, primary screen, biochemical, fluorescence intensity, uHTS; Tyrosine-protein phosphatase non-receptor type 5 (Homo sapiens), P54829; recombinant STEP, OMFP fluorogenic substrate; inhibition, % at 20 µM; 360,000 compounds, 0.25% hits; AID 588621, 2011;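 active means inhibition at 20 µM, scaled per plate between control wells, above about 37%, limit read from the data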;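 further: 0% = DMSO with enzyme and substrate and 100% = substrate only without enzyme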
Target sequence (P54829 whole entry, looked up): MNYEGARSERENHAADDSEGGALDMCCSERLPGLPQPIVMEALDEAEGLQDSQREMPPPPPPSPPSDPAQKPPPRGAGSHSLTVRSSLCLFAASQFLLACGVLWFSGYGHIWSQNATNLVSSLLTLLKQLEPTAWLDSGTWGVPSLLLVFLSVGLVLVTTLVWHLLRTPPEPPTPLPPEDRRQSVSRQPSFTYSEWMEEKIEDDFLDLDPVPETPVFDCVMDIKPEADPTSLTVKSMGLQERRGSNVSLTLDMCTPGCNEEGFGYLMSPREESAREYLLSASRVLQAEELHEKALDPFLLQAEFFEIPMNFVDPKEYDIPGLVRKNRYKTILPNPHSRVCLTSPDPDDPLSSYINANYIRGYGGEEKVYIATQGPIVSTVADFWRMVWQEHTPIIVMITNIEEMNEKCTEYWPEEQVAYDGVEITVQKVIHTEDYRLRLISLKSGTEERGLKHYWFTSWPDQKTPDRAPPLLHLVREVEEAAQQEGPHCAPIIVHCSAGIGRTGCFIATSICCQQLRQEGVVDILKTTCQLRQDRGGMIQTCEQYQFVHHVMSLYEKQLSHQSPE
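System: STEP phosphatase, cell-free reaction; Buffer or medium: Bis-Tris pH 6.0 buffer with DTT, detergent; Incubation: 20 min at room temperature, dark; Measured by: fluorescence, 480/540 nm.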
DNMT1 inh = human DNMT1 methyltransferase inhibitors, primary screen, biochemical, molecular beacon, fluorescence, HinP1I cleavage, uHTS | DNA (cytosine-5)-methyltransferase 1 (Homo sapiens), P26358 | inhibition (reported as % activation of signal), % at 10 µM | 360,000 compounds, 0.83% hits | AID 588458, 2011; in the data active means inhibition above about 50%
Scp-1 inhibitor = Scp-1 phosphatase inhibitors, primary screen, biochemical, colorimetric, uHTS. AID 493091, 2011. inhibition, % at 20 µM. Recombinant Scp1, phosphopeptide, malachite green phosphate absorbance. 340,000 compounds, 0.88% hits;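 active means inhibition above about 50% at 20 µM, limit read from the data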;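 further: plate controls were DMSO wells with enzyme for no effect and wells lacking enzyme for full effect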
Target sequence (Q9GZU7 76-261 limits assumed): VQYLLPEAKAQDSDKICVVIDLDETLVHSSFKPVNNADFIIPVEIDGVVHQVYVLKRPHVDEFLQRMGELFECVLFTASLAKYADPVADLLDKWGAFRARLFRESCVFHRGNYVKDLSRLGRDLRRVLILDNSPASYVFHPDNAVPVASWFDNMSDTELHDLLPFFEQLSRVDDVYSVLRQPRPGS
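assay system = SCP-1 phosphatase catalytic domain, residues 76-261 | buffer or medium = 50 mM Tris acetate pH 5.5, 0.005% Tween-20, 10 mM MgCl2 | incubation = enzyme reaction 45 min at room temperature, colour 5 min, stabilisation 30 min | signal = Phosphate-binding colour reagent, absorbance read at 630 nm | measure = % inhibition at 20 µM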
Scp1 confirm = Scp-1 phosphatase inhibitors, retest, confirmation, biochemical, colorimetric, single concentration; shares compounds with Scp-1 inhibitor; recombinant SCP-1 catalytic domain, phosphate release, malachite green absorbance; inhibition, % at 20 µM; 2,500 compounds, 61% hits;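 further: plate controls were DMSO with enzyme for no effect and buffer wells lacking enzyme for full effect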
Scp-1 MG ctr = colorimetric readout interference by compounds, confirmation, artefact control for Scp-1 inhibitor project, biochemical, single concentration; apparent inhibition (interference), % at 20 µM; Colorimetric interference counterscreen, malachite green absorbance 630 nm; shares compounds with Scp-1 inhibitor; AID 540313, 2011; 2,500 tested, under 10 active;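 further: compounds added after enzyme reaction finished so only phosphate colour detection is probed; plate controls were DMSO wells with completed Scp-1 reaction for no effect and substrate wells lacking enzyme for full effect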
Scp-1 Tm shift = Scp-1 binding by thermal shift, confirmation, orthogonal assay for Scp-1 inhibitor project, biophysical, differential scanning fluorimetry; shares compounds with Scp-1 inhibitor; Recombinant SCP1, Sypro Orange thermal shift Tm; thermal shift relative to vanadate control, % at 40 µM; 1,500 compounds, 25% hits; AID 540329, 2011;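 active means substances whose mean melting-temperature shift, as a percentage of the reference inhibitor's shift, reaches about 5.3%, limit read from the data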;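 further: 0% = Tm of DMSO wells and 100% = Tm with sodium orthovanadate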
Active calls of the source: *; . = no result shown; ! = a repeat was not active. Most compounds without a hit are left out; they make up all but 1.6% or so of the library.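 How the source made its calls, unless noted: active means inhibition of at least 30% at 20 µM; inactive means the rest.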

SMILES	SUMO1 PPI mod	LMPTP inh	F508del corr	STEP inh	DNMT1 inh	Scp-1 inhibitor	Scp1 confirm	Scp-1 MG ctr	Scp-1 Tm shift
O=C(Nc1ccccc1-c1ccccc1)c1ccccc1	-0.4	-0.2	0.1	-5.2	1.8	-2.0	.	.	.
COc1ccc(CC(=O)Nc2ncc([N+](=O)[O-])s2)cc1OC	12.7	24.3	-4.2	9.3	1.8	71.0*	66.4*	-15.6	12.0*
CCOc1ccc(N2CC(C(=O)Nc3cccc(S(=O)(=O)N4CCCCC4)c3)CC2=O)cc1 (stereo unspecified)	3.9	1.0	-0.5	-1.2	-4.6	-6.0	.	.	.
C[C@@H]1CN([C@@H](C)CO)S(=O)(=O)c2ccc(C#CCN(C)C)cc2O[C@H]1CN(C)S(C)(=O)=O	.	.	1.7	.	.	.	.	.	.
C[n+]1cnc(-c2ccccc2)cc1-c1ccccc1	-23.4	0.7	.	-2.8	1.7	100.8*	85.8*	-12.3	-20.5
CCC(=O)Nc1ccc2c(c1)OC[C@@H](C)N(C(=O)c1cnccn1)C[C@@H](C)[C@@H](OC)CN(C)C2=O	.	.	1.9	.	.	.	.	.	.
COCC(=O)N1CC(=O)N2[C@H](C1)[C@@H](c1ccc(Br)cc1)[C@@H]2CO	.	.	-1.1	.	.	.	.	.	.
COCCNC(=O)C[C@@H]1C[C@@H]2c3cc(NC(=O)Nc4ccccc4)ccc3O[C@@H]2[C@H](CO)O1	.	.	3.4	.	.	.	.	.	.
CO[C@H]1CN(C)C(=O)c2ccc(NC(=O)Nc3ccccc3)cc2OC[C@H](C)N(C(=O)CN(C)C)C[C@H]1C	.	.	1.0	.	.	.	.	.	.
N#CCC(=O)Nc1ccc(C(=O)OCC(=O)Nc2ccc3ccccc3c2)cc1	11.6	11.6	-0.8	3.2	-22.5	52.5*	56.6*	-15.0	24.6*
CO[C@@H]1CN(C)C(=O)c2ccc(NC(=O)c3ccno3)cc2OC[C@H](C)NC[C@H]1C	.	.	-0.5	.	.	.	.	.	.
O=C(Nc1ccccc1C(=O)N1CCCCCC1)c1ccccc1	-3.9	-1.2	0.6	0.7	1.6	58.5*	-24.0	-21.4	.
Cn1c(N/N=C/c2cccs2)cc(=O)n(C)c1=O	-9.7	2.5	.	-3.4	-6.2	-0.6	.	.	.
O=C(Nc1nc2ccsc2c(=O)s1)c1ccc(F)cc1Cl	14.6	0.9	0.4	12.2	15.0	54.7*	38.5*	-9.8	-10.9
CC1CCCC(C)N1c1nnc(NC(=O)Cn2c(=O)oc3ccccc32)s1 (stereo unspecified)	2.8	0.2	-2.0	-0.1	1.9	94.8*	1.3	-9.3	.
CO[C@@H]1CN(C)C(=O)c2cc(NC(=O)C3CCOCC3)ccc2OC[C@@H](C)N(Cc2nccs2)C[C@@H]1C	.	.	1.0	.	.	.	.	.	.
O=C(NC(=O)c1ccccc1O)c1ccc(C(F)(F)F)cc1	6.1	6.3	-3.0	25.8	0.5	82.6*	67.6*	-12.3	0.1
CO[C@@H]1CN(C)C(=O)c2cc(NC(=O)CC(F)(F)F)ccc2OC[C@H](C)N(C(C)=O)C[C@H]1C	.	.	1.6	.	.	.	.	.	.
CSc1n[nH]c(NCc2ccc(C)cc2)n1	1.9	-0.1	.	-3.3	1.6	55.1*	-7.1	-11.7	.
CSc1nnc(C)c(/C=C/Nc2ccc(F)cc2F)n1	-10.6	0.1	-1.9	1.5	-16.9	55.0*	65.7*	-7.9	-18.7
COCC(=O)Nc1ccc2c(c1)[C@@H]1C[C@@H](CC(=O)NCc3cccc(F)c3)O[C@@H](CO)[C@@H]1O2	.	.	-0.2	.	.	.	.	.	.
CC1CCCC(C)N1C(=O)COC(=O)/C=C/c1ccc(Br)o1 (stereo unspecified)	9.6	5.0	-1.9	5.7	24.9	92.3*	58.0*	-12.9	-5.7
C[C@H](CO)N1C[C@H](C)[C@H](CN(C)Cc2ccncc2)Oc2c(NC(=O)Nc3ccccc3)cccc2C1=O	.	.	2.6	.	.	.	.	.	.
CCOC(=O)c1c(NC(=O)COC(=O)c2ccc(NC(=O)CC#N)cc2)sc(C(=O)NC)c1C	57.2*	40.2	-0.1	1.4	-9.7	57.6*	61.6*	-13.4	-2.1
C1=CC2=NC34CCCCC3CC3=C(CCCC3)N4C2=CC1=NC1CCCCC1 (stereo unspecified)	-12.0	9.8	.	3.1	-4.2	68.0*	-6.2	-4.6	.
SMILES	SUMO1 PPI mod	LMPTP inh	F508del corr	STEP inh	DNMT1 inh	Scp-1 inhibitor	Scp1 confirm	Scp-1 MG ctr	Scp-1 Tm shift
O=C(Nc1nc(-c2ccco2)c(-c2ccco2)s1)c1ccc(F)cc1F	25.6	8.6	-0.2	1.8	42.9	9.3	.	.	.
CNC(=S)N/N=C/c1ccc(-c2ccc(Cl)c([N+](=O)[O-])c2)o1	-8.5	3.5	1.8	3.2	-3.0	-2.5	.	.	.
CSc1cccc(N2CC(C(=O)Nc3cccc(S(=O)(=O)N4CCCC4)c3)CC2=O)c1 (stereo unspecified)	-1.2	1.0	-6.2	-2.8	0.1	73.6*	76.1*	-23.8	-14.4
Cc1ccc(S(=O)(=O)Nc2ccc3c(c2)C(=O)N([C@@H](C)CO)C[C@H](C)[C@@H](CN(C)Cc2ccccc2)O3)cc1	.	.	4.3	.	.	.	.	.	.
O=C(O)CNC(=O)CC1S/C(=N/N=C2/NC(=O)CS2)NC1=O (stereo unspecified)	13.6	-0.1	.	0.9	2.1	71.6*	68.6*	-2.1	-13.2
COc1ccc([C@@H]2[C@@H]3C(=O)N(C(C)(C)C)C(=O)[C@@H]3[C@]3(Cc4ccccc4)C(=O)N(c4ccc(OC)cc4)C(=O)N23)cc1	8.8	0.5	2.9	-1.1	-5.5	-8.1	.	.	.
CC1CCc2nc3ccccc3c(C(=O)OCC(=O)N3CCc4ccccc43)c2C1 (stereo unspecified)	8.1	4.9	.	1.2	4.8	50.1*	-19.7	-17.5	.
CCCc1ccc(C(=O)NNC(=O)c2ccc(Br)cc2)cc1	-1.9	36.0	.	4.7	33.2	93.9*	80.7*	-9.8	-14.0
